“Also recorded” adds a separate entry of the source.
Legend:
[1] = cited from earlier work
[2] = test system: eWAT explants; assay: lipolysis; format: cell-based, mouse; details: 10 nM glucagon, 4 h
[3] = plasma FFAs; format: in vivo, mouse
[4] = cited from earlier work; remark: listed apart in the source
[5] = test system: GCGR and GLP-1R; details: vs cognate ligands; cited from earlier work
[6] = cited from earlier work; remark: listed apart in the source
[7] = body weight, HFD-fed; format: in vivo, mouse; details: DIO mice, 1 week
[8] = test system: BAT, eWAT, iWAT; assay: UCP1 and TH protein; format: in vivo, mouse; details: DIO mice, Fc-GLP1
[9] = peptide concentration in plasma; format: in vivo, mouse; details: DIO mice, 24 h post-injection, 50 nmol/kg s.c., n = 6; cAMP bioassay
How it was run: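 Plasma activity was read in a cAMP assay on CHO cells expressing human GLP-1R, in HBSS pH 7.4 with 25 mM HEPES, 0.1% BSA and 0.5 mM IBMX. Serial dilutions were run in duplicate for 30 min at RT with HTRF detection. Standards were reference peptide spiked into 0.2% (final) naïve plasma. Sample ratio = sample EC50/reference EC50; concentration = known top concentration/ratio.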

[10] = BAT skin temperature; format: in vivo, mouse; details: DIO mice, Fc-GLP1
[11] = test system: POMC neurons, arcuate nucleus; assay: cFos-positive POMC neurons in ARC; format: in vivo, mouse; details: DIO mice, Fc-GLP1, 1 week
How it was run: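 Brain slices were blocked 2 h at RT in PBS with 1% BSA and 0.1% Triton X-100. They were incubated overnight at 4 °C with anti-POMC and anti-c-Fos, then with secondary antibodies in 1% BSA/PBS for 2 h at RT, protected from light.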

[12] = blood ketone bodies; format: in vivo, mouse; details: DIO mice, Fc-GLP1
How it was run: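 DIO mice were fed 60%-fat HFD from 8 weeks of age, for 12 weeks (males) or 24 weeks (females); one male cohort was housed at 30 °C. The test compound was given s.c. every 2 days in 50 mM sodium phosphate/300 mM mannitol pH 6.9. Glucose and ketone bodies were read in tail-vein blood.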

[13] = plasma insulin; format: in vivo, mouse; details: DIO mice, Fc-GLP1
How it was run: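 Plasma ALT was read with Reflotron strips and plasma TGs by colorimetric assay. Serum FGF21 and plasma adiponectin and insulin were measured by ELISA.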

[14] = test system: GCGR; assay: block of glucagon-induced glucose elevation in lean mice; format: in vivo, mouse

Substance: glucagon: native GCGR ligand
- FFA concentration, supraphysiological administration [1]: increased FFA concentration
- plasma FFAs, physiological doses ([1]; humans): did not find elevation in plasma FFAs in humans
- lipolysis ex vivo in WAT explants ([1]; wild-type or adipocyte-specific GCGR-deficient mice, 1 h): lack of effect of glucagon in lipolysis ex vivo in WAT explants
- lipolysis [2]: increased lipolysis in eWAT explants
- circulating FFAs / lipolysis ([3]; lean mice, glucagon (100 nmol/kg), 1 h): this effect was not detected at 1 h; also recorded: did not increase lipolysis at 1 h
- circulating FFAs ([3]; lean mice, glucagon, 6 h post-injection): an increase of circulating FFAs at 6 h post-injection

Substance: OXM: native peptide oxyntomodulin, activates both GLP-1R and GCGR
- half-life in circulation [4]: short half-life in circulation
- affinity to GLP-1R and GCGR [5]: reduced affinity compared with their cognate ligands

Substance: cotadutide
- liver metabolism, MASH and fibrosis ([4]; C57BL/6J or ob/ob mice): more effective than obeticholic acid in improving liver metabolism and ameliorating MASH and fibrosis
- liver inflammation and adipocyte apoptosis [4]: decreased liver inflammation and apoptosis in adipocytes
- postprandial glucose, body weight, hepatic fat ([6]; obese/overweight individuals, type 2 diabetes): improved postprandial glucose excursions and reduced body weight and hepatic fat
- glycemia, body weight, MASLD ([6]; phase 2b trial): reduced glycemia and body weight and improved metabolic-dysfunction associated steatotic liver disease (MASLD)

Substance: HGEGTFTSDVSSYLEGQAAKEFIAWLVKGG-linker-Fc [Fc-GLP1, reference compound]
- loss of body weight ([7]; Fc-GLP1 50 nmol/kg): 11.0 ± 0.46%
- UCP1 in BAT [8]: neither UCP1 nor BAT temperature were increased
- peptide plasma level [9]: 105.1 ± 18.33 nM
- BAT temperature [10]: neither UCP1 nor BAT temperature were increased
- plasma FFAs ([3]; DIO mice, Fc-GLP1, 6 h): elevation of FFAs was not observed
- cFos positive POMC neurons [11]: an increase in cFos positive POMC neurons
- ketogenesis [12]: ketogenesis was not elevated
- plasma insulin peak [13]: a lower insulin peak

Substance: des-His1-[Glu9]-Glucagon (1-29) amide [GCGRant, reference compound]
- body weight loss ([7]; GCGRant alone (1 mg/kg i.p. daily)): 6.8 ± 0.46%
- block of glucagon effect on glucose [14]: able to block the effect of glucagon in elevating glucose levels in lean mice

Reference: paper PMC11605122 (Nature Communications, 2024)
